According to ChEMBL document CHEMBL3098105, “7,7'-Diazaindirubin--a small molecule inhibitor of casein kinase 2 in vitro and in cells” (Bioorg Med Chem, 2014):

Assays:
[1] = target: Serine/threonine-protein kinase DCLK2 (Homo sapiens) (UniProt Q8N568); assay: Inhibition of human DCAMKL2 assessed as residual activity at 1 uM relative to control
[2] = Antiproliferative activity against human OVCAR4 cells after 3 days by sulforhodamine B assay; type: functional; conditions: OVCAR-4, 72 h
How it was run: (§1)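 Tested in the NCI 60 cell line panel. GI50 is the concentration giving 50% inhibition of cell growth, and values are the mean of two series of tests.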

SN12C = assay: Antiproliferative activity against human SN12C cells after 3 days by sulforhodamine B assay; type: functional; conditions: 72 h
[3] = target: Ephrin type-A receptor 7 (Homo sapiens) (UniProt Q15375); assay: Inhibition of human EphA7 assessed as residual activity at 1 uM relative to control
Ephrin type-A receptor 7 (Homo sapiens), sequence (Q15375 28-998 limits assumed): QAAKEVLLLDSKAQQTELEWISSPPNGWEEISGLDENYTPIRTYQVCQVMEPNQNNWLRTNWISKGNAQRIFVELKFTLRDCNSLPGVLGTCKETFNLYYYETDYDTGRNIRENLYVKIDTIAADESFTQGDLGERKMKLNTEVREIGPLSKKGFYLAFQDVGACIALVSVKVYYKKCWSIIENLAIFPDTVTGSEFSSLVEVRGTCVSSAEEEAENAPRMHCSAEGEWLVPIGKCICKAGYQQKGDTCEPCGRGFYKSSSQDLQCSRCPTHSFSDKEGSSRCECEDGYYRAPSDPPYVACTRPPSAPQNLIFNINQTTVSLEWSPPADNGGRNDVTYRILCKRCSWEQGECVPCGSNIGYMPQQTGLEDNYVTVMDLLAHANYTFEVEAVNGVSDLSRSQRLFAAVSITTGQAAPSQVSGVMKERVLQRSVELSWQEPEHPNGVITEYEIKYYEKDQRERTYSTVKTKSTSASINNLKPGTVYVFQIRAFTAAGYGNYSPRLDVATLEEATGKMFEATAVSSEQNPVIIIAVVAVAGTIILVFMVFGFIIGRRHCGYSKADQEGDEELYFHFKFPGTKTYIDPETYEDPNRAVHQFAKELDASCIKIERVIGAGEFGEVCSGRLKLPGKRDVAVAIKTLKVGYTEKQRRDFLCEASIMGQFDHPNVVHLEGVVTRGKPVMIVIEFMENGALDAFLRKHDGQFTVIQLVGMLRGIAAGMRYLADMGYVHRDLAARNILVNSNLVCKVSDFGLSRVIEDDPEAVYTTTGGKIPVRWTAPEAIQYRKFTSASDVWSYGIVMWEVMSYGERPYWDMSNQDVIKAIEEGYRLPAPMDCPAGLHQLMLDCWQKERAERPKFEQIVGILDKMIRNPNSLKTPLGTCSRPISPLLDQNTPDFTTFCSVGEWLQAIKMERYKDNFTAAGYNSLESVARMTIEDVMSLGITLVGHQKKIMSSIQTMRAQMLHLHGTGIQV

[4] = Antiproliferative activity against human NCI-ADR-RES cells after 3 days by sulforhodamine B assay; type: functional; conditions: 72 h; how it was run: as §1
[5] = target: T1, Aurora kinase A (Homo sapiens) (UniProt O14965); assay: Inhibition of Aurora-A (unknown origin) assessed as residual activity at 10 uM relative to control
T1 sequence (whole entry): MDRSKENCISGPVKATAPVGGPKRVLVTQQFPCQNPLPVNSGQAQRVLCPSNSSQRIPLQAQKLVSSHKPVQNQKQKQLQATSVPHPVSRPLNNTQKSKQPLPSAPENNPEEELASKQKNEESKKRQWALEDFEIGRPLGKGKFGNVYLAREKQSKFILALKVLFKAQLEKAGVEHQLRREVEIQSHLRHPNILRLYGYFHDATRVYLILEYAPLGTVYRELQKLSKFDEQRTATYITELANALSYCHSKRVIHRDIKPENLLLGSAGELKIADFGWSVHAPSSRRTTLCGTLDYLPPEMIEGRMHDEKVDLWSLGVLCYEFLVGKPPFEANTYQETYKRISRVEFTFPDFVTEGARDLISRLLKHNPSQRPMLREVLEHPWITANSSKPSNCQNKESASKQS

LOX IMVI = assay: Antiproliferative activity against human LOXIMVI cells after 3 days by sulforhodamine B assay; type: functional; conditions: 72 h; how it was run: as §1
[6] = target: Serine/threonine-protein kinase Chk2 (Homo sapiens) (UniProt O96017); assay: Inhibition of human CHK2 assessed as residual activity at 1 uM relative to control
Serine/threonine-protein kinase Chk2 (Homo sapiens), sequence (O96017 whole entry): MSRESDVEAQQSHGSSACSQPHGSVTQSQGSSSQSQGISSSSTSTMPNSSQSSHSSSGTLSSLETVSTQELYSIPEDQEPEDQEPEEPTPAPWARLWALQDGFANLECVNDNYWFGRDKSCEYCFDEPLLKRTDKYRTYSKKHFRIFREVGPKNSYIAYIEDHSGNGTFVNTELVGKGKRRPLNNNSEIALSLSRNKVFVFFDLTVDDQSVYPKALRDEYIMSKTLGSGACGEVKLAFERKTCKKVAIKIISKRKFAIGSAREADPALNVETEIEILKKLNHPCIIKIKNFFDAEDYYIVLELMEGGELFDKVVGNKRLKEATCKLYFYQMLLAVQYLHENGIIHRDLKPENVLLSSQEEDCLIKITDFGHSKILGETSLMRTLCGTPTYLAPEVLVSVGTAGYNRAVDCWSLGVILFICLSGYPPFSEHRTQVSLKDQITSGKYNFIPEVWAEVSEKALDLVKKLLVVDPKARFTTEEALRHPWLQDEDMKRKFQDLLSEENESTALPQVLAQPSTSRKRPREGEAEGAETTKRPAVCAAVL

[7] = target: Fibroblast growth factor receptor 1 (Homo sapiens) (UniProt P11362); assay: Inhibition of FGF-R1 (unknown origin) assessed as residual activity at 10 uM relative to control
SNB-75 = assay: Antiproliferative activity against human SNB75 cells after 3 days by sulforhodamine B assay; type: functional; conditions: SNB-75, 72 h
[8] = target: Tyrosine-protein kinase Fgr (Homo sapiens) (UniProt P09769); assay: Inhibition of human Fgr assessed as residual activity at 1 uM relative to control
Tyrosine-protein kinase Fgr (Homo sapiens), sequence (P09769 2-529 limits assumed): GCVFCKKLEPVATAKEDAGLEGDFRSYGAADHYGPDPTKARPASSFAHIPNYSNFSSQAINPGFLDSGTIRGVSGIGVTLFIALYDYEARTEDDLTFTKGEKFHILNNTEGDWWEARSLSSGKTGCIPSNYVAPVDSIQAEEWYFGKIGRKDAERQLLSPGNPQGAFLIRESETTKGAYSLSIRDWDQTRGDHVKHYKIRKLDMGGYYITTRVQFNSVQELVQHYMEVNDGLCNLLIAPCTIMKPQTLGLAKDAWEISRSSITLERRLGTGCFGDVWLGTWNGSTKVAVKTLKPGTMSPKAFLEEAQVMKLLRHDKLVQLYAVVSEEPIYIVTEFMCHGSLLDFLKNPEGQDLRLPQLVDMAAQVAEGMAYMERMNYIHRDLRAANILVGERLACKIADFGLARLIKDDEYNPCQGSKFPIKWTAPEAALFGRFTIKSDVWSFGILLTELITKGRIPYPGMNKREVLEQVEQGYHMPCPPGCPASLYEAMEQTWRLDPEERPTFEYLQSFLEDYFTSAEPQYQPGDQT

[9] = target: Serine/threonine-protein kinase Chk2 (Homo sapiens) (UniProt O96017); assay: Inhibition of CHK2 (unknown origin) assessed as residual activity at 10 uM relative to control
MCF7 [10] = assay: Cell cycle arrest in human MCF7 cells assessed as accumulation at G2/M phase at 1 uM after 24 hrs using propidium iodide staining by FACS analysis (reference value: 22.13%); type: functional
[11] = Antiproliferative activity against human EKVX cells after 3 days by sulforhodamine B assay; type: functional; conditions: 72 h; how it was run: as §1
[12] = target: Receptor tyrosine-protein kinase erbB-2 (Homo sapiens) (UniProt P04626); assay: Inhibition of ERBB2 (unknown origin) assessed as residual activity at 1 uM relative to control
[13] = target: Dual specificity mitogen-activated protein kinase kinase 1 (Homo sapiens) (UniProt Q02750); assay: Inhibition of human MEK1 assessed as residual activity at 1 uM relative to control
Dual specificity mitogen-activated protein kinase kinase 1 (Homo sapiens), sequence (Q02750 whole entry): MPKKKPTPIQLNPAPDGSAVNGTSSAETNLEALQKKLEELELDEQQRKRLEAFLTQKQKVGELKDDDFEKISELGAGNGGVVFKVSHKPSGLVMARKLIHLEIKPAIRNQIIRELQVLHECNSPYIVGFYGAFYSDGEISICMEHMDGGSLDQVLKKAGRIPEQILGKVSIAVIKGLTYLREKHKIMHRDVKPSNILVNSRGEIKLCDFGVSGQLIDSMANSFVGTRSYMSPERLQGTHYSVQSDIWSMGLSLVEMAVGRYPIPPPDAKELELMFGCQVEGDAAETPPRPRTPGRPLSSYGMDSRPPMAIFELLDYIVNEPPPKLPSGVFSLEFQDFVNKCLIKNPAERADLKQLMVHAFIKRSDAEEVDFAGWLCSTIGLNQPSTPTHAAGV

[14] = target: Homeodomain-interacting protein kinase 1 (Homo sapiens) (UniProt Q86Z02); assay: Inhibition of human HIPK1 assessed as residual activity at 1 uM relative to control
Homeodomain-interacting protein kinase 1 (Homo sapiens), sequence (Q86Z02 whole entry, looked up): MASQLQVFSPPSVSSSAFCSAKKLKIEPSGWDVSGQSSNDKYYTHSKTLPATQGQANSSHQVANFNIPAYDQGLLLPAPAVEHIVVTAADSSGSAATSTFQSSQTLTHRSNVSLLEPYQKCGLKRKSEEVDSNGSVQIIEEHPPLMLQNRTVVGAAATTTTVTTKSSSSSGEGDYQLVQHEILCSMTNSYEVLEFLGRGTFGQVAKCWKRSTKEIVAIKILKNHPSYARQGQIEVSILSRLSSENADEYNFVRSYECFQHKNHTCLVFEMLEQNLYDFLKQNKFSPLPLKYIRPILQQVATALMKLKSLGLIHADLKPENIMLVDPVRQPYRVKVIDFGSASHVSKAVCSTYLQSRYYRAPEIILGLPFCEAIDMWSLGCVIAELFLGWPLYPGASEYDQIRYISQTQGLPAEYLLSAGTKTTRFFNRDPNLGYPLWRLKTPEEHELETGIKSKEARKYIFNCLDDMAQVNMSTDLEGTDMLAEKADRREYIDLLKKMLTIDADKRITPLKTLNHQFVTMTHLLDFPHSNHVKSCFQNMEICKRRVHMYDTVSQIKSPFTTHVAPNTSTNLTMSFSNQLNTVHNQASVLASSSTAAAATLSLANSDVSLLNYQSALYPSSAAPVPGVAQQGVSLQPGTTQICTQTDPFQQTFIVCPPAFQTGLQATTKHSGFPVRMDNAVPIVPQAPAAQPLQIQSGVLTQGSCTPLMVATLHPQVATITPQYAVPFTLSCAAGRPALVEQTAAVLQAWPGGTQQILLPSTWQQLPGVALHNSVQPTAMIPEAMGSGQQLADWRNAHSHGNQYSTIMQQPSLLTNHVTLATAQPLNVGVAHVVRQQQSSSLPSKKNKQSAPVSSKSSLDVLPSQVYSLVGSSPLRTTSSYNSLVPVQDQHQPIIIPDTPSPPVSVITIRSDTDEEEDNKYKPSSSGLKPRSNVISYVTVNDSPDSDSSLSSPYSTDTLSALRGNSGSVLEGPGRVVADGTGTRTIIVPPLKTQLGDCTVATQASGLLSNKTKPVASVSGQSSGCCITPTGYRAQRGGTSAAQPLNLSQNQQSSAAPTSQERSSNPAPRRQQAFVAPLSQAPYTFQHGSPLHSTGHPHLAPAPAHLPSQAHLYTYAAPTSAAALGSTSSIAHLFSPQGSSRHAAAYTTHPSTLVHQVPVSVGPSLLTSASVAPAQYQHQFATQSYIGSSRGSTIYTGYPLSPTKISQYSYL

[15] = target: Dual specificity mitogen-activated protein kinase kinase 4 (Mus musculus) (UniProt P47809); assay: Inhibition of mouse MKK4 assessed as residual activity at 1 uM relative to control
Dual specificity mitogen-activated protein kinase kinase 4 (Mus musculus), sequence (P47809 whole entry): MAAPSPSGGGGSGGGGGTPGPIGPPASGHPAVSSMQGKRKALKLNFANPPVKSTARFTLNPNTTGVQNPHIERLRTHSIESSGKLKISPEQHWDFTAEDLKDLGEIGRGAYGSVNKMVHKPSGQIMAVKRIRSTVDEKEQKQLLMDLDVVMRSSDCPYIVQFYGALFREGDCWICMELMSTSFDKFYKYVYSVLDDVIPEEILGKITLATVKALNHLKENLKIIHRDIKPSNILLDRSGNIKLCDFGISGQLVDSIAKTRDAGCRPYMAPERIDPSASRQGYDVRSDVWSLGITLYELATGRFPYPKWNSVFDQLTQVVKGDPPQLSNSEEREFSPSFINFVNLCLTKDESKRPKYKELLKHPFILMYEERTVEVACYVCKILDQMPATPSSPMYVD

MCF7 [16] = assay: Cell cycle arrest in human MCF7 cells assessed as accumulation at S phase at 0.5 uM after 24 hrs using propidium iodide staining by FACS analysis (reference value: 18.59%); type: functional
[17] = target: High affinity nerve growth factor receptor (Homo sapiens) (UniProt P04629); assay: Inhibition of human TrkA assessed as residual activity at 1 uM relative to control
[18] = target: Homeodomain-interacting protein kinase 2 (Homo sapiens) (UniProt Q9H2X6); assay: Inhibition of human HIPK2 assessed as residual activity at 1 uM relative to control
[19] = target: Serine/threonine-protein kinase pim-2 (Homo sapiens) (UniProt Q9P1W9); assay: Inhibition of human Pim-2 assessed as residual activity at 1 uM relative to control
Serine/threonine-protein kinase pim-2 (Homo sapiens), sequence (Q9P1W9 whole entry, looked up): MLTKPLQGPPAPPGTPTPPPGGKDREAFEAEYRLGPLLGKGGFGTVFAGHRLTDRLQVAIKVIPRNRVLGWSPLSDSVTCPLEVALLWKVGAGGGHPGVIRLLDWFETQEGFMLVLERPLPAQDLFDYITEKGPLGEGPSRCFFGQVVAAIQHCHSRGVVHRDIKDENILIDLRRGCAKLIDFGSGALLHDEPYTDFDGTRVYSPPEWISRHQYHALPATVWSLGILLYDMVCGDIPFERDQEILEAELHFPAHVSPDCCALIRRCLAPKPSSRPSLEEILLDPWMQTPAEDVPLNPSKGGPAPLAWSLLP

[20] = target: Tyrosine-protein kinase Fgr (Homo sapiens) (UniProt P09769); assay: Inhibition of FGR (unknown origin) assessed as residual activity at 10 uM relative to control
[21] = target: Tyrosine-protein kinase HCK (Homo sapiens) (UniProt P08631); assay: Inhibition of human Hck assessed as residual activity at 1 uM relative to control
Tyrosine-protein kinase HCK (Homo sapiens), sequence (P08631 2-526 limits assumed): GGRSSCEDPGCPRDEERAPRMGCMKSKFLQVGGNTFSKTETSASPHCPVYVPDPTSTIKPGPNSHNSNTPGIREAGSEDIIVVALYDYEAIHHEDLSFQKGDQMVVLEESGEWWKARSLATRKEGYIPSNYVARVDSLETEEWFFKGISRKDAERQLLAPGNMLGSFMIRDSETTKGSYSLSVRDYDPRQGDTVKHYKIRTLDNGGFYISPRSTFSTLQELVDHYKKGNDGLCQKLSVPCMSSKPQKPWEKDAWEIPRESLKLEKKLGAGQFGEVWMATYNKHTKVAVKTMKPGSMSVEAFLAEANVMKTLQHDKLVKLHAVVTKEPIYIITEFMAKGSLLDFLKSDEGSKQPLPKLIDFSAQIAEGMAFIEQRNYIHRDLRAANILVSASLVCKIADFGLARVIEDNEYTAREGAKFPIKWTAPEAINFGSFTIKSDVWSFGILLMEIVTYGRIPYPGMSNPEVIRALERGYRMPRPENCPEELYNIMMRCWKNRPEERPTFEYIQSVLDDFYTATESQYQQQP

[22] = target: T2, Muscle, skeletal receptor tyrosine-protein kinase (Homo sapiens) (UniProt O15146); assay: Inhibition of MUSK (unknown origin) assessed as residual activity at 1 uM relative to control
T2 sequence (whole entry): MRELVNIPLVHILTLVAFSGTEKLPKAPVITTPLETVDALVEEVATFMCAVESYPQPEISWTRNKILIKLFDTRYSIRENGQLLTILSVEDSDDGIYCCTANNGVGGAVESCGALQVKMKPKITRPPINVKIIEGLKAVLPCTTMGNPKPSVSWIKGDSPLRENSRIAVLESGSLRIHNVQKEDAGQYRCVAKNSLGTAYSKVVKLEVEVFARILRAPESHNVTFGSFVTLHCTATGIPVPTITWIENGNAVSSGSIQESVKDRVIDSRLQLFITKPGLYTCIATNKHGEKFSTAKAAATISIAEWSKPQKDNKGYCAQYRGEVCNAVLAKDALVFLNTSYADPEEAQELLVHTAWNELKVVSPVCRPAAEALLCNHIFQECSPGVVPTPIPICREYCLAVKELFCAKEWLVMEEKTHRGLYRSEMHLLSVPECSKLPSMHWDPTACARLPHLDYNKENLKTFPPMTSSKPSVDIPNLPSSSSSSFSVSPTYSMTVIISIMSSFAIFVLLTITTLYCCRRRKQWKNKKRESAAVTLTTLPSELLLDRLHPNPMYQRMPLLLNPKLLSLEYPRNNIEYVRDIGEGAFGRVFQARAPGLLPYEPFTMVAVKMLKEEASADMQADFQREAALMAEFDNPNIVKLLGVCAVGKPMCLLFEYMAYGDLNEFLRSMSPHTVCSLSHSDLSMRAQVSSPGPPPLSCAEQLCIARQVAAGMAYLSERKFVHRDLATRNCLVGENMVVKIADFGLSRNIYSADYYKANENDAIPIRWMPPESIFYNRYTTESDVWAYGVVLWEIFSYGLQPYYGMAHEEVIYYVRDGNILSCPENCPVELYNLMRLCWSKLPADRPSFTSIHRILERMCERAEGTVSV

O=C1Nc2ncccc2/C1=C1/Nc2ncccc2C1=O
Activity [1]: 100%
GI50 [2]: 1090 nM
GI50 (SN12C): 1410 nM
Activity [3]: 105%
GI50 [4]: 1390 nM
Activity [5]: 61%
GI50 (LOX IMVI): 338 nM
Activity [6]: 120%
Activity [7]: 81%
GI50 (SNB-75): 1580 nM
Activity [8]: 114%
Activity [9]: 84%
Activity (MCF7 [10]): 22.63%
GI50 [11]: 1270 nM
Activity [12]: 99%
Activity [13]: 96%
Activity [14]: 80%
Activity [15]: 110%
Activity (MCF7 [16]): 17.48%
Activity [17]: 127%
Activity [18]: 115%
Activity [19]: 142%
Activity [20]: 93%
Activity [21]: 100%
Activity [22]: 95%
